Assay results gathered from unrelated publications.
Target: Serine/threonine-protein kinase pim-2 (PIM2, Homo sapiens, UniProt Q9P1W9)

The inhibition of `C#Cc1n[nH]c2c(-c3cn([C@@H](C)c4ccccc4)c(=O)[nH]c3=O)cc(F)cc12` is reported as 3.2% (enzyme activity; inhibitor; 0.1 µM).
For `N#CC1(c2ccccn2)CCN(Cc2cc(C(=O)O)c(=O)n3ccccc23)CC1`, the remaining binding was 100% (cell-free assay; competition with immobilised ligand; 1 µM).
`COc1ncccc1-c1cnn2ccc(N3CCN(C(=O)OC(C)C)CC3)nc12` gave a remaining binding of 100% (binding; competition with immobilised ligand; 1 µM).
With `Cn1cc(-c2cc(F)cc(N3CCn4c(cc5c4CCCC5)C3=O)c2CO)cc(Nc2ccc(N3CCN(C4COC4)CC3)cn2)c1=O` the inhibition was -1% (enzyme activity; inhibitor; 0.1 µM).
The inhibition of `C#Cc1n[nH]c2c(-c3cn(C(C)c4ccccn4)c(=O)[nH]c3=O)cc(F)cc12` (stereo not drawn) is reported as -1.5% (enzyme activity; inhibitor; 1 µM).
`COc1cc(Nc2ncc(F)c(Nc3ccc4c(n3)NC(=O)C(C)(C)O4)n2)cc(OC)c1OC` has an inhibition of 0% (binding; competition with immobilised ligand; 10 µM).
`CC(C)(C)c1cc(C=C(C#N)C#N)cc(Br)c1O` gave a remaining activity of 115% (enzyme activity; inhibitor; 0.5 µM).
With `Cc1nn(C)cc1-c1nc2c(N3CCN(Cc4ccc(Cl)cc4)CC3)c(Cl)cnc2[nH]1` the remaining binding was 100% (binding; competition with immobilised ligand; 1 µM).
`O=c1[nH]c2ccccc2n1C1CCN(Cc2ccc(-c3[nH]c4cc5ncnc5cc4nc3-c3ccccc3)cc2)CC1` has a remaining signal of 111% (cell-free assay; 0.5 µM).
The remaining binding of `Cn1cncc1[C@](O)(COc1ccc(C#N)cc1-c1ccc(OC(F)(F)F)cc1)c1ccc(C#N)cc1` is reported as 84% (cell-free assay; competition with immobilised ligand; 1 µM).
The inhibition of `Cn1cc(-c2cccc(N3CCc4c(sc5c4CC(C)(C)C5)C3=O)c2CO)cc(Nc2ccncn2)c1=O` is reported as 1% (enzyme activity; inhibitor; 1 µM).
The remaining binding of `Nc1ncc(-c2nc(N3CCOCC3)nc(N3CCOCC3)n2)c(C(F)F)n1` is reported as 92% (binding; competition with immobilised ligand; 10 µM).
